Results reported in ChEMBL document CHEMBL1129971, “Cyclic HIV-1 protease inhibitors derived from mannitol: synthesis, inhibitory potencies, and computational predictions of binding affinities” (J Med Chem, 1997).

The compounds below were run against Human immunodeficiency virus type 1 protease (Human immunodeficiency virus 1) (UniProt Q72874). Conditions: 10 uM.

Compared with `O=C1N(Cc2ccccc2)[C@H](COc2ccccc2)[C@@H](O)[C@H](O)[C@@H](COc2ccccc2)N1Cc1ccccc1`, `O=C1N(Cc2ccccc2)[C@@H](COc2ccccc2)[C@@H](O)[C@H](O)[C@H](COc2ccccc2)N1Cc1ccccc1` is higher in inhibition: 0% for the first, 15% for the second.

`O=C1N(Cc2ccccc2)[C@@H](COc2ccccc2)[C@H](O)[C@@H](O)[C@H](COc2ccccc2)N1Cc1ccccc1` was tested, and the inhibition was 10%.

The compounds below were run against T1, Human immunodeficiency virus type 1 protease (Human immunodeficiency virus 1, UniProt Q72874) (assay: Binding affinity against HIV-1 protease). Conditions: not given.
Outline: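 Ki from the activity of 20 nM HIV-1 protease across a matrix of substrate (HIV substrate III at 10, 20, 50 and 100 µM) and at least three inhibitor levels: roughly the estimated Ki and 2–4 times it. Tight-binding rate equation fitted by nonlinear regression. Buffer and read-out as in the spectrophotometric cleavage assay.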

First: O=S1(=O)N(Cc2ccccc2)[C@H](CCc2ccccc2)[C@H](O)[C@@H](O)[C@@H](CCc2ccccc2)N1Cc1ccccc1
Second: O=C1N(Cc2ccccc2)[C@H](CCc2ccccc2)[C@H](O)[C@@H](O)[C@@H](CCc2ccccc2)N1Cc1ccccc1
The Ki of the first is 15-fold lower: 14.7 nM for the first, 214 nM for the second. The first binds more tightly here.

Going from `O=C1N(Cc2ccc(CO)cc2)[C@H](COc2ccccc2)[C@H](O)[C@@H](O)[C@@H](COc2ccccc2)N1Cc1ccc(CO)cc1` to `O=C1N(Cc2ccccc2)[C@H](CCCc2ccccc2)[C@H](O)[C@@H](O)[C@@H](CCCc2ccccc2)N1Cc1ccccc1`, the Ki rises from 0.23 nM to 570 nM (2500-fold). The first binds more tightly here.

What follows are compounds tested against T1, Human immunodeficiency virus type 1 protease (assay: Inhibition concentration against HIV-1 protease). Conditions: not given.
Outline: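 Purified HIV-1 protease (30 nM) added after 5 min preincubation of 60.8 µM chromophoric HIV substrate III with inhibitor (DMSO, final below 2.5%). Buffer: 50 mM each glycine, sodium acetate, MES and Tris-HCl, 1.0 M NaCl, 1 mM EDTA, 1 mM DTT, pH 5.5, 37 °C. Cleavage rate from absorbance change at 300 nm. IC50 from activity versus log inhibitor concentration.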

Going from `O=C1N(Cc2ccc(CO)cc2)[C@H](Cc2ccccc2)[C@H](O)[C@@H](O)[C@@H](Cc2ccccc2)N1Cc1ccc(CO)cc1` [DMP-323] to `O=C1N(Cc2ccc(CO)cc2)[C@H](COc2ccccc2)[C@H](O)[C@@H](O)[C@@H](COc2ccccc2)N1Cc1ccc(CO)cc1`, the IC50 falls from 15 nM to 10 nM (1.5-fold).

Compared with `O=C1N(Cc2ccccc2)[C@H](COc2ccccc2)[C@H](O)[C@@H](O)[C@@H](COc2ccccc2)N1Cc1ccccc1`, `O=S1(=O)N(Cc2ccccc2)[C@H](COc2ccccc2)[C@H](O)[C@@H](O)[C@@H](COc2ccccc2)N1Cc1ccccc1` is 2.5-fold higher in IC50: 80 nM for the first, 200 nM for the second. The first is the more potent here.

Compared with `O=S1(=O)N(Cc2ccccc2)[C@H](CCc2ccccc2)[C@H](O)[C@@H](O)[C@@H](CCc2ccccc2)N1Cc1ccccc1`, `O=C1N(Cc2ccccc2)[C@H](CCc2ccccc2)[C@H](O)[C@@H](O)[C@@H](CCc2ccccc2)N1Cc1ccccc1` is 20-fold higher in IC50: 200 nM for the first, 4000 nM for the second. The first is the more potent here.

`COC(=O)c1ccc(CN2C(=O)N(Cc3ccc(C(=O)OC)cc3)[C@H](COc3ccccc3)[C@H](O)[C@@H](O)[C@H]2COc2ccccc2)cc1` and `O=C1N(Cc2ccccc2)[C@H](CCCc2ccccc2)[C@H](O)[C@@H](O)[C@@H](CCCc2ccccc2)N1Cc1ccccc1` are within 1.5-fold of each other in IC50: 8000 nM for the first, 10000 nM for the second.
